Twelve compounds from ChEMBL document CHEMBL1155272, “Nucleoside-5'-monophosphates as prodrugs of adenosine A2A receptor agonists activated by ecto-5'-nucleotidase” (J Med Chem, 2009) can be followed below.

The assay deals with T1, 5'-nucleotidase (Rattus norvegicus) (UniProt P21588).
T1 sequence (whole entry): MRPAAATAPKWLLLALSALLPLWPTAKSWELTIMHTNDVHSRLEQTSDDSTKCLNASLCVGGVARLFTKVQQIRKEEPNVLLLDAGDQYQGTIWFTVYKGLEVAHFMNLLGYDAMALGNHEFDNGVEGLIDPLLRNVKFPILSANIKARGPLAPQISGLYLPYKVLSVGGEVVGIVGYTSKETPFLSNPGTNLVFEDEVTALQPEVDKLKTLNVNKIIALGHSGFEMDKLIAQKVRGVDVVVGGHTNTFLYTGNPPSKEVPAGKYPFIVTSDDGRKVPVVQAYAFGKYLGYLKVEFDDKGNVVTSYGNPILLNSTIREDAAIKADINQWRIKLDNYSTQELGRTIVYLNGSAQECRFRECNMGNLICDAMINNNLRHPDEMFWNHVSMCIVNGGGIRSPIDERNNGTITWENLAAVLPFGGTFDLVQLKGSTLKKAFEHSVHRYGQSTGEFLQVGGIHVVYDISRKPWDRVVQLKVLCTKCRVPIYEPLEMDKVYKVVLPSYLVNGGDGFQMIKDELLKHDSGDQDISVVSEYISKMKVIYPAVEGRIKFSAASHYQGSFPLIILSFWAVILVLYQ
Briefly: Activity at rat recombinant ecto-5'-nucleotidase expressed in baculovirus-infected insect Sf9 cells co-transfected with soluble glutathione-S-transferase assessed as compound dephosphorylation by capillary electrophoresis relative to AMP. Further details: concentration or dose not given beside the values. The method, boiled down: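 Purified GST-rat ecto-5'-NT fusion protein (baculovirus/insect cells, glutathione-agarose purified). 500 μM nucleoside monophosphate in 10 mM Hepes pH 7.4, 2 mM MgCl2, 1 mM CaCl2; 37 °C, 20 min; stopped at 99 °C for 5 min. Nucleoside product quantified by capillary electrophoresis (borate pH 9.1, UV 232 nm). Dephosphorylation expressed relative to AMP (100%). Two experiments, triplicate injections.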

In the case of `Nc1nc(SCC2CCCCC2)nc2c1ncn2[C@@H]1O[C@H](COP(=O)(O)O)[C@@H](O)[C@H]1O`, the Activity was 71%. For `Nc1nc(SC2CCCCC2)nc2c1ncn2[C@@H]1O[C@H](COP(=O)(O)O)[C@@H](O)[C@H]1O` the value was 28%.

In the case of `CCCSc1nc(N)c2ncn([C@@H]3O[C@H](COP(=O)(O)O)[C@@H](O)[C@H]3O)c2n1`, the Activity is 47%.

Consider `C#CCSc1nc(N)c2ncn([C@@H]3O[C@H](COP(=O)(O)O)[C@@H](O)[C@H]3O)c2n1`, for which the Activity came out at 0%. For `CCCCCCSc1nc(N)c2ncn([C@@H]3O[C@H](COP(=O)(O)O)[C@@H](O)[C@H]3O)c2n1` the value was 84%; for `Nc1nc(SCCC2CCCCC2)nc2c1ncn2[C@@H]1O[C@H](COP(=O)(O)O)[C@@H](O)[C@H]1O`, 96%.

`Nc1nc(SCc2ccccc2)nc2c1ncn2[C@@H]1O[C@H](COP(=O)(O)O)[C@@H](O)[C@H]1O`: the Activity is 0%. Consider `C=CCSc1nc(N)c2ncn([C@@H]3O[C@H](COP(=O)(O)O)[C@@H](O)[C@H]3O)c2n1`, for which the Activity worked out at 0%. For the compound `Nc1nc(SCCc2ccccc2)nc2c1ncn2[C@@H]1O[C@H](COP(=O)(O)O)[C@@H](O)[C@H]1O`, the Activity was 0%. With `Nc1nc(SCCC2COCCO2)nc2c1ncn2[C@@H]1O[C@H](COP(=O)(O)O)[C@@H](O)[C@H]1O` (some centres not stated), the Activity is 67%. As for `Nc1nc(SCCC2OCCO2)nc2c1ncn2[C@@H]1O[C@H](COP(=O)(O)O)[C@@H](O)[C@H]1O`, the Activity worked out at 104%. Turning to `Nc1nc(SC2CCCC2)nc2c1ncn2[C@@H]1O[C@H](COP(=O)(O)O)[C@@H](O)[C@H]1O`, the Activity came out at 71%.
